This is a sample that favours compounds with a hit; in the whole collection about 4.6% have one here.
OX1R antag-1: OX1R (HCRTR1) antagonists, primary screen, fluorescence, CHO/OX1R cells, Fluo-8 calcium, orexin A. Fluo-8 calcium fluorescence. inhibition, % at 5 µM. hit rate 0.43% among 330,000. AID 434989, 2010;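 active means inhibition above its plate's threshold, mean inhibition of all tested compounds on the plate plus 3 SD, cut at about 37% in these data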;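 further: 0% = orexin A challenge wells and 100% = SB-334867-A antagonist wells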
Target sequence (O43613 whole entry, looked up): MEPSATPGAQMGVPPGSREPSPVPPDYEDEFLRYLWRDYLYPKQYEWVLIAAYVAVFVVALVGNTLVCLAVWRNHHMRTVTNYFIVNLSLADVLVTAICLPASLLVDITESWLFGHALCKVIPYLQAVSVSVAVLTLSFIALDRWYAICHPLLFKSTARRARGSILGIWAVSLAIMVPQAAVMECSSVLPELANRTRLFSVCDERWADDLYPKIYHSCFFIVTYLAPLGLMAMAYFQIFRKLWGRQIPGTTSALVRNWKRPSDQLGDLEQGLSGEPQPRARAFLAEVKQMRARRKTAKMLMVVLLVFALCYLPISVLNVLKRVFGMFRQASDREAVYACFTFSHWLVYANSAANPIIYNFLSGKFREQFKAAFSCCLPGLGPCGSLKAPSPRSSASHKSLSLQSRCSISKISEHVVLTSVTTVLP
CHO parental Ca: ATP-evoked calcium signal inhibitors, parental CHO, primary screen, counter-screen for OX1R antagonist project, cell-based, fluorescence, Fluo-8 calcium dye; parental CHO-K1, ATP-induced calcium, Fluo-8 fluorescence; inhibition, % at 5.6 µM; hit rate 0.63% among 330,000;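 active means inhibition above that plate's mean sample inhibition plus 3 SD, cut at about 26% in these data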;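 further: 0% = ATP-challenged DMSO wells and 100% = DMSO wells without ATP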
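Test system: parental CHO cells; detection: calcium-sensitive Fluo-8 fluorescence; evaluation: percent inhibition of calcium signal; also added: ATP as calcium-mobilizing challenge; repeats: one well per compound; control set: ATP-challenged DMSO wells low, unchallenged DMSO wells high; compound: single nominal dose of 5.6 µM per compound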
TAAR1 agonist: human TAAR1 agonists, primary screen, Fluo-8 calcium fluorescence, CHO RD-HGA16 cells | Trace amine-associated receptor 1 (Homo sapiens), Q96RJ0 | vehicle wells 0%, saturating PEA agonist 100% | activation, % at 3 µM | hit rate 0.99% among 360,000 | AID 624467, 2012;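 active means activation above the mean activation of all test compounds in the run plus 3 SD, cut at about 38% in these data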
Target sequence (Q96RJ0 whole entry, looked up): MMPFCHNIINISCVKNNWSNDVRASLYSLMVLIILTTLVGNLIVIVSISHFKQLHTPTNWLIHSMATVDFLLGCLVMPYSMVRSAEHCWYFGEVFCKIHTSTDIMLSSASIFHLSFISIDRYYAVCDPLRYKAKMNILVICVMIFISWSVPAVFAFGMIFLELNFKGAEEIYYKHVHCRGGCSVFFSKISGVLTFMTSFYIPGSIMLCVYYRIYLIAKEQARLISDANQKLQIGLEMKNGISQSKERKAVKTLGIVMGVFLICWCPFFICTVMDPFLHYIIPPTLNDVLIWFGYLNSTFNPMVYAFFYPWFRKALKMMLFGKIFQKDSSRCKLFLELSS
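Assay system: CHO-derived RD-HGA16 cells with stable Gα16 and human TAAR1; timing: 17-24 h seeding, 75 min 37 °C dye, 30 min RT; read-out: % activation from peak over basal fluorescence ratio, DMSO-to-PEA scaled; measured by: kinetic Fluo-8 calcium fluorescence; benchmarks: low control DMSO, high control PEA (EC100); doses: 3 µM single concentration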
GPR7 antagonist: GPR7 receptor antagonists, primary screen, cell-based, fluorescence, single concentration | AID 1861, 2009 | inhibition, % at 4.4 µM | GPR7-expressing cells, fluorescence antagonist assay | hit rate 1.1% among 290,000; in the data active means inhibition above about 16%, passing the limit was not always enough;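 further: cells stimulated with the agonist NPW; 0% = agonist with vehicle and 100% = vehicle without agonist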
TAAR1 antag: human TAAR1 antagonists, primary screen, Fluo-8 calcium fluorescence, CHO RD-HGA16 cells; inhibition, % at 3 µM; Trace amine-associated receptor 1 (Homo sapiens), Q96RJ0; AID 624466, 2012; antagonist; hit rate 1.5% among 360,000;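 active means inhibition above a per-plate cutoff, the mean inhibition of test compounds on that plate plus 3 SD, cut at about 49% in these data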;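 further: 0% = DMSO plus EC80 beta-PEA response and 100% = DMSO alone without agonist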
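Test system: RD-HGA16 CHO cells with stable hTAAR1 and Gα16 / Probe or stimulus: EC80 β-phenethylamine stimulus / Times: seeding 17-24 h prior, 75-min 37 °C, 30-min RT dye loading / Detection: Fluo-8 calcium-sensitive fluorescence / Read-out basis: % inhibition scaled between DMSO and EC80 PEA controls / Repeats: singlicate, one well per test compound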
OX1R antag-2: antagonists of human orexin 1 receptor (OX1R). Orexin/Hypocretin receptor type 1 (Homo sapiens), O43613. OX1R-expressing cells, FRET antagonist read-out. inhibition, % at 6.6 µM. hit rate 1.8% among 330,000; in the data active means inhibition mostly above about 38%, no sharp cut-off; inactive means mostly below about 40%;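 further: 0% = agonist challenge alone and 100% = reference antagonist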
TAAR1 nonsel count: nonselective antagonists in TAAR1 counter-screen cells, counter-screen for hTAAR1 antagonist project, cell-based, fluorescence, calcium. inhibition, % at 3 µM. counterscreen cell line, antagonist mode. hit rate 77% among 2,400. shares compounds with TAAR1 antag. AID 651780, 2012; in the data active means inhibition above about 22%;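 further: CHO-Ga16 host cells stimulated with ATP at an EC80 level; 0% = agonist EC80 plus vehicle and 100% = vehicle without agonist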
TAAR1 antag conf: human TAAR1 antagonists, retest of hits, confirmation, cell-based, fluorescence; shares compounds with TAAR1 antag; TAAR1-expressing cells, fluorescence antagonist read-out; inhibition, % at 3 µM; hit rate 40% among 2,400; in the data active means inhibition above about 49%;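 further: CHO-Ga16 host cells challenged with agonist PEA near its EC80; 0% = agonist at EC80 plus vehicle and 100% = vehicle with no agonist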
Ga16 ag counter: calcium activation in Ga16-expressing cells, counter-screen for TAAR1 antagonist project, cell-based, fluorescence | shares compounds with TAAR1 antag | agonist counterscreen | activation, % at 3 µM | hit rate 18% among 2,400; in the data active means activation above about 12%;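 further: 0% = vehicle wells and 100% = saturating stimulus response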
TAAR1 ag count: TAAR1 activation by candidate antagonists – cell-based, fluorescence, counter-screen for TAAR1 antagonist project; shares compounds with TAAR1 antag; hTAAR1 cell line, agonist mode; activation, % at 3 µM; hit rate 2% among 2,400; in the data active means activation above about 37%;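 further: CHO cells stably expressing TAAR1 with calcium dye readout; 0% = DMSO vehicle and 100% = full agonist response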
Numbers without * were called inactive.

`COc1cc(NC(=O)c2cc3ccccc3o2)c(OC)cc1Cl` gave OX1R antag-1 -13.3, CHO parental Ca -23.2, TAAR1 agonist 10.3, GPR7 antagonist -11.8, TAAR1 antag 55.3*, OX1R antag-2 -4.5, TAAR1 nonsel count 16.5, TAAR1 antag conf 53.7*, Ga16 ag counter 0.2 and TAAR1 ag count 1.3.
For COCCCn1c(SCC(=O)Nc2oc(C)c3c(C)n[nH]c(=O)c23)nc2ccccc2c1=O the results were OX1R antag-1 -34.8, CHO parental Ca -24.2, TAAR1 agonist -0.2, TAAR1 antag -7.7 and OX1R antag-2 41.1.
`COc1ccc2[nH]c3c(=O)n(/N=C/[C@H]4C(C)C=C(C)CC4C)c(=O)[nH]c3c2c1` (some centres undefined) gave OX1R antag-1 -18.2, CHO parental Ca -8.3, TAAR1 agonist 18.3, GPR7 antagonist 15.0, TAAR1 antag 60.2*, OX1R antag-2 24.4, TAAR1 nonsel count 34.4*, TAAR1 antag conf 48.2, Ga16 ag counter 9.2 and TAAR1 ag count 10.3.
O=C(C(Cc1ccccc1)n1cccc1)N1CCCCCC1 (centres undefined) was read as OX1R antag-1 -31.2, CHO parental Ca -8.9, TAAR1 agonist -2.1, GPR7 antagonist 4.7, TAAR1 antag -4.0 and OX1R antag-2 17.3.
`O=C(C1CCN(S(=O)(=O)c2cccc3cccnc23)CC1)N1CCn2c1nc1ccccc12` gave OX1R antag-1 -26.8, CHO parental Ca -2.0, TAAR1 agonist 9.0, GPR7 antagonist -0.7, TAAR1 antag 59.5*, OX1R antag-2 12.4, TAAR1 nonsel count 28.1*, TAAR1 antag conf 44.1, Ga16 ag counter 8.1 and TAAR1 ag count 7.2.
For Cc1c(N=C2N=C(NC(=O)c3cccs3)c3ccccc32)c(=O)n(-c2ccccc2)n1C the results were OX1R antag-1 -15.3, CHO parental Ca -3.4, TAAR1 agonist 18.3, GPR7 antagonist -17.3, TAAR1 antag 58.9*, OX1R antag-2 19.7, TAAR1 nonsel count 41.9*, TAAR1 antag conf 49.2*, Ga16 ag counter 17.9* and TAAR1 ag count 13.0.
Screening CCOC(=O)c1ccc(S(=O)(=O)N2CCC(N3CCCCCC3)CC2)cc1 returned TAAR1 agonist -0.7 and TAAR1 antag -19.5.
C=CCC1(CC=C)CCCN1C(=O)c1cc(COc2cccc(OC)c2)on1 was read as OX1R antag-1 -3.6, CHO parental Ca 10.9, TAAR1 agonist 0.1, GPR7 antagonist -9.3, TAAR1 antag 33.8 and OX1R antag-2 10.7.
For CCc1cccc(C)c1NC(=S)N(Cc1cccnc1)Cc1ccco1 the results were OX1R antag-1 -18.1, CHO parental Ca -19.5, TAAR1 agonist 1.6, GPR7 antagonist -9.2, TAAR1 antag -3.7 and OX1R antag-2 24.6.
For CC(C)n1nnnc1-c1cc(Cl)cc(Cl)c1 the results were OX1R antag-1 -4.1, CHO parental Ca -8.8, TAAR1 agonist 0.7, GPR7 antagonist 21.1, TAAR1 antag -12.8 and OX1R antag-2 3.2.
`COc1cc(OC)c(NC(=O)C(Sc2nc(C)cc(C)c2C#N)c2ccccc2)cc1Cl` (centres undefined) gave TAAR1 agonist 2.7 and TAAR1 antag -6.5.
For CCOc1ccc(-c2c(C)sc3nc[nH]c(=O)c23)cc1 the results were OX1R antag-1 -10.4, CHO parental Ca -0.7, TAAR1 agonist 14.0, GPR7 antagonist -13.4, TAAR1 antag 75.7*, OX1R antag-2 15.3, TAAR1 nonsel count 26.5*, TAAR1 antag conf 47.5, Ga16 ag counter 8.4 and TAAR1 ag count 6.6.
`CNC(=O)C[C@H]1C(=O)N(CCc2ccccc2)C[C@@H]1Cc1ccccc1` gave TAAR1 agonist 3.1 and TAAR1 antag -0.4.
Screening Cc1ccc(Sc2ccc([N+](=O)[O-])cc2[N+](=O)[O-])nc1 returned OX1R antag-1 -34.3, CHO parental Ca -19.5, TAAR1 agonist 1.4, GPR7 antagonist -9.2, TAAR1 antag -5.5 and OX1R antag-2 47.4.
`COc1ccnc(Oc2ccc(F)cc2)c1C(=O)N/C=N/OCc1ccc(F)cc1Cl` gave OX1R antag-1 -17.4, CHO parental Ca -11.3, TAAR1 agonist 31.0, GPR7 antagonist -8.2, TAAR1 antag 75.7*, OX1R antag-2 22.1, TAAR1 nonsel count 40.8*, TAAR1 antag conf 60.6*, Ga16 ag counter 14.3* and TAAR1 ag count 16.4.
`COc1cc(-c2[nH]nc3c2C(c2ccoc2)C(C#N)=C(N)O3)cc(OC)c1OC` (centres undefined) gave OX1R antag-1 -6.5, CHO parental Ca -15.8, TAAR1 agonist 26.8, GPR7 antagonist -4.7, TAAR1 antag 74.3*, OX1R antag-2 16.4, TAAR1 nonsel count 33.5*, TAAR1 antag conf 56.8*, Ga16 ag counter 9.1 and TAAR1 ag count 10.8.
`O=C(c1[nH]c(C(F)(F)F)nc1-c1ccccc1)N1CCN(c2ccc(C(F)(F)F)cn2)CC1` gave TAAR1 agonist 2.2 and TAAR1 antag 8.4.
For O=c1cc(-c2ccc(C(F)(F)F)cc2)oc2ccccc12 the results were OX1R antag-1 -18.3, CHO parental Ca -27.1, TAAR1 agonist -0.9, TAAR1 antag 0.4 and OX1R antag-2 8.9.
`COc1cc(C(=O)NCCOc2cccc3cccnc23)cc(OC)c1OC` gave OX1R antag-1 -18.1, CHO parental Ca 1.6, TAAR1 agonist 20.3, GPR7 antagonist -12.7, TAAR1 antag 74.0*, OX1R antag-2 18.5, TAAR1 nonsel count 33.6*, TAAR1 antag conf 55.1*, Ga16 ag counter 11.4 and TAAR1 ag count 12.3.
`CCCCNC(=O)c1[nH]c(C)c(C(C)=O)c1C` gave OX1R antag-1 -3.8, CHO parental Ca -1.6, TAAR1 agonist 2.2, GPR7 antagonist -5.7, TAAR1 antag 12.1 and OX1R antag-2 13.9.

Screening data (PubChem BioAssay)
